Results: ChEMBL document CHEMBL1649231, “In vitro activities of panduratin A against clinical Staphylococcus strains” (2009)
Converted amounts (≈) assume the structure as drawn.

How the values were obtained:
Format in all cases: functional
Staphylococcus hominis = experiment: Antimicrobial activity against methicillin-susceptible coagulase-negative Staphylococcus hominis assessed as intermediate resistant isolates after 24 hrs by broth microdilution method; settings: pooled result: one value given for 5 cell lines, strains, targets or settings
Staphylococcus aureus [1] = experiment: Antimicrobial activity against methicillin-resistant Staphylococcus aureus assessed as susceptible isolates after 24 hrs by broth microdilution method
[2] = tested on: Staphylococcus epidermidis; experiment: Antimicrobial activity against methicillin-resistant coagulase-negative Staphylococcus epidermidis assessed as intermediate resistant isolates after 24 hrs by broth microdilution method
Staphylococcus simulans [3] = experiment: Antimicrobial activity against methicillin-resistant coagulase-negative Staphylococcus simulans assessed as susceptible isolates after 24 hrs by broth microdilution method
[4] = tested on: Staphylococcus epidermidis; experiment: Antimicrobial activity against methicillin-resistant coagulase-negative Staphylococcus epidermidis assessed as susceptible isolates after 24 hrs by broth microdilution method
[5] = tested on: Staphylococcus haemolyticus; experiment: Antimicrobial activity against methicillin-susceptible coagulase-negative Staphylococcus haemolyticus after 24 hrs by broth microdilution method
Summary of the method: (§1)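 Clinical isolates came from blood, body fluids, genital secretions, pus or sputum, identified conventionally or by Vitek. MICs were run by CLSI M7-A6 broth microdilution in Mueller-Hinton broth with 5 × 10^5 CFU/ml inoculum. Agents were twofold serially diluted, starting from 10% DMSO. Drug-free and uninoculated controls were included. Plates were incubated aerobically at 37°C for 24 h; MIC is the lowest concentration giving no visible growth.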

[6] = tested on: Staphylococcus haemolyticus; experiment: Antimicrobial activity against methicillin-resistant coagulase-negative Staphylococcus haemolyticus after 24 hrs by broth microdilution method; summary of the method: as §1
Staphylococcus aureus [7] = experiment: Antimicrobial activity against methicillin-susceptible Staphylococcus aureus after 24 hrs by broth microdilution method; summary of the method: as §1
Staphylococcus aureus [8] = experiment: Antimicrobial activity against methicillin-susceptible Staphylococcus aureus assessed as intermediate resistant isolates after 24 hrs by broth microdilution method
[9] = tested on: Staphylococcus epidermidis; experiment: Antimicrobial activity against methicillin-resistant coagulase-negative Staphylococcus epidermidis after 24 hrs by broth microdilution method; summary of the method: as §1
Staphylococcus simulans [10] = experiment: Antimicrobial activity against methicillin-resistant coagulase-negative Staphylococcus simulans assessed as intermediate resistant isolates after 24 hrs by broth microdilution method
Staphylococcus aureus [11] = experiment: Bactericidal activity against methicillin-susceptible Staphylococcus aureus after 24 hrs by plate counting method
Summary of the method: (§2)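 Clinical staphylococcal isolates from patient body fluids, blood, genital secretions, pus or sputum; species by conventional methods or Vitek. Twofold dilutions in Mueller-Hinton broth, inoculum 5 × 10^5 CFU/ml, 37°C aerobic 24 h (CLSI M7-A6 microdilution). About 100 μl from each well without visible growth spread on MHA; 37°C 24 h. MBC = lowest concentration giving no growth on agar.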

Mammaliicoccus sciuri [12] = experiment: Antimicrobial activity against methicillin-resistant coagulase-negative Staphylococcus sciuri after 24 hrs by broth microdilution method; summary of the method: as §1
[13] = tested on: Staphylococcus epidermidis; experiment: Antimicrobial activity against methicillin-susceptible coagulase-negative Staphylococcus epidermidis assessed as resistant isolates after 24 hrs by broth microdilution method
Staphylococcus simulans [14] = experiment: Bactericidal activity against methicillin-resistant coagulase-negative Staphylococcus simulans after 24 hrs by plate counting method; summary of the method: as §2
Staphylococcus aureus [15] = experiment: Antimicrobial activity against methicillin-resistant Staphylococcus aureus after 24 hrs by broth microdilution method; summary of the method: as §1
Mammaliicoccus sciuri [16] = experiment: Antimicrobial activity against methicillin-resistant coagulase-negative Staphylococcus sciuri assessed as susceptible isolates after 24 hrs by broth microdilution method
[17] = tested on: Staphylococcus haemolyticus; experiment: Bactericidal activity against methicillin-resistant coagulase-negative Staphylococcus haemolyticus after 24 hrs by plate counting method
[18] = tested on: Staphylococcus epidermidis; experiment: Antimicrobial activity against methicillin-susceptible coagulase-negative Staphylococcus epidermidis after 24 hrs by broth microdilution method; summary of the method: as §1
[19] = Staphylococcus haemolyticus, 24 h

Molecule	Activity (Staphylococcus hominis)	Activity (Staphylococcus aureus [1])	Activity [2]	Activity (Staphylococcus simulans [3])	Activity [4]	MIC50 [5]	MIC90 [5]	MIC50 [6]	MIC90 [6]	MIC50 (Staphylococcus aureus [7])	MIC90 (Staphylococcus aureus [7])	Activity (Staphylococcus aureus [8])	MIC50 [9]	MIC90 [9]	Activity (Staphylococcus simulans [10])	MBC50 (Staphylococcus aureus [11])	MIC50 (Mammaliicoccus sciuri [12])	MIC90 (Mammaliicoccus sciuri [12])	Activity [13]	MBC50 (Staphylococcus simulans [14])	also measured
CC[C@H]1OC(=O)[C@H](C)[C@@H](O[C@H]2C[C@@](C)(OC)[C@@H](O)[C@H](C)O2)[C@H](C)[C@@H](O[C@@H]2O[C@H](C)C[C@H](N(C)C)[C@H]2O)[C@](C)(O)C[C@@H](C)C(=O)[C@H](C)[C@@H](O)[C@]1(C)O [ERYTHROMYCIN]	23%	0%	15%	15%	11%	0.5 µg/mL (≈ 0.681 µM)	16 µg/mL (≈ 21.8 µM)	16 µg/mL (≈ 21.8 µM)	32 µg/mL (≈ 43.6 µM)	0.5 µg/mL (≈ 0.681 µM)	32 µg/mL (≈ 43.6 µM)	4%	16 µg/mL (≈ 21.8 µM)	32 µg/mL (≈ 43.6 µM)	15%	4 µg/mL (≈ 5.45 µM)	16 µg/mL (≈ 21.8 µM)	32 µg/mL (≈ 43.6 µM)	27%	32 µg/mL (≈ 43.6 µM)	MIC [5]: 0.5 µg/mL (≈ 0.681 µM); MIC (Staphylococcus aureus [7]): 0.5 µg/mL (≈ 0.681 µM); MBC (Staphylococcus aureus [11]; Staphylococcus aureus, 24 h): 1 µg/mL (≈ 1.36 µM); MBC (Staphylococcus simulans [14]; Staphylococcus simulans, 24 h): 1 µg/mL (≈ 1.36 µM); MIC50 (Staphylococcus aureus [15]): 32 µg/mL (≈ 43.6 µM); MIC90 (Staphylococcus aureus [15]): 64 µg/mL (≈ 87.2 µM); Activity (Mammaliicoccus sciuri [16]): 15%; MBC50 [17]: 32 µg/mL (≈ 43.6 µM); MBC [17, 19]: 1 µg/mL (≈ 1.36 µM); MIC [18]: 0.5 µg/mL (≈ 0.681 µM); MIC50 [18]: 0.5 µg/mL (≈ 0.681 µM); MIC90 [18]: 16 µg/mL (≈ 21.8 µM)
C[C@H]1COc2c(N3CCN(C)CC3)c(F)cc3c(=O)c(C(=O)O)cn1c23.C[C@H]1COc2c(N3CCN(C)CC3)c(F)cc3c(=O)c(C(=O)O)cn1c23.O [LEVOFLOXACIN]	0%	18%	15%	15%	26%	0.25 µg/mL	0.5 µg/mL	0.25 µg/mL	4 µg/mL	0.125 µg/mL	8 µg/mL	4%	0.25 µg/mL	4 µg/mL	15%	1 µg/mL	0.25 µg/mL	4 µg/mL	4%	4 µg/mL	MIC [5]: 0.25 µg/mL; MIC [6]: 0.25 µg/mL; MIC (Staphylococcus aureus [7]): 0.125 µg/mL; MIC [9]: 0.25 µg/mL; MBC90 (Staphylococcus aureus [11]): 8 µg/mL; MBC (Staphylococcus aureus [11]; Staphylococcus aureus, 24 h): 0.125 µg/mL; MIC (Mammaliicoccus sciuri [12]): 0.25 µg/mL; MBC90 (Staphylococcus simulans [14]): 16 µg/mL; MBC (Staphylococcus simulans [14]; Staphylococcus simulans, 24 h): 0.5 µg/mL; MIC50 (Staphylococcus aureus [15]): 8 µg/mL; MIC90 (Staphylococcus aureus [15]): 128 µg/mL; Activity (Mammaliicoccus sciuri [16]): 15%; MBC50 [17]: 4 µg/mL; MBC90 [17]: 16 µg/mL; MBC [17, 19]: 0.5 µg/mL; MIC [18]: 0.25 µg/mL; MIC50 [18]: 0.25 µg/mL; MIC90 [18]: 0.5 µg/mL
CN(C)[C@@H]1C(O)=C(C(N)=O)C(=O)[C@@]2(O)C(O)=C3C(=O)c4c(O)cccc4[C@@](C)(O)[C@H]3C[C@@H]12 [TETRACYCLINE]	19%	30%	7%	7%	18%	0.5 µg/mL (≈ 1.13 µM)	32 µg/mL (≈ 72 µM)	1 µg/mL (≈ 2.25 µM)	64 µg/mL (≈ 144 µM)	4 µg/mL (≈ 9 µM)	8 µg/mL (≈ 18 µM)	19%	1 µg/mL (≈ 2.25 µM)	64 µg/mL (≈ 144 µM)	7%	8 µg/mL (≈ 18 µM)	1 µg/mL (≈ 2.25 µM)	64 µg/mL (≈ 144 µM)	12%	4 µg/mL (≈ 9 µM)	MIC [5]: 0.5 µg/mL (≈ 1.13 µM); MBC90 (Staphylococcus aureus [11]): 32 µg/mL (≈ 72 µM); MBC (Staphylococcus aureus [11]; Staphylococcus aureus, 24 h): 1 µg/mL (≈ 2.25 µM); MBC (Staphylococcus simulans [14]; Staphylococcus simulans, 24 h): 0.5 µg/mL (≈ 1.13 µM); MIC50 (Staphylococcus aureus [15]): 16 µg/mL (≈ 36 µM); MIC90 (Staphylococcus aureus [15]): 32 µg/mL (≈ 72 µM); Activity (Mammaliicoccus sciuri [16]): 7%; MBC50 [17]: 4 µg/mL (≈ 9 µM); MBC [17, 19]: 0.5 µg/mL (≈ 1.13 µM); MIC [18]: 0.5 µg/mL (≈ 1.13 µM); MIC50 [18]: 0.5 µg/mL (≈ 1.13 µM); MIC90 [18]: 32 µg/mL (≈ 72 µM)
CN[C@H](CC(C)C)C(=O)N[C@H]1C(=O)N[C@@H](CC(N)=O)C(=O)N[C@H]2C(=O)N[C@H]3C(=O)N[C@H](C(=O)N[C@H](C(=O)O)c4cc(O)cc(O)c4-c4cc3ccc4O)[C@H](O)c3ccc(c(Cl)c3)Oc3cc2cc(c3O[C@@H]2O[C@H](CO)[C@@H](O)[C@H](O)[C@H]2O[C@H]2C[C@](C)(N)[C@H](O)[C@H](C)O2)Oc2ccc(cc2Cl)[C@H]1O [VANCOMYCIN]	0%	100%	0%	0%	100%	0.25 µg/mL (≈ 0.173 µM)	1 µg/mL (≈ 0.69 µM)	0.125 µg/mL (≈ 0.0863 µM)	2 µg/mL (≈ 1.38 µM)	0.25 µg/mL (≈ 0.173 µM)	0.5 µg/mL (≈ 0.345 µM)	0%	0.125 µg/mL (≈ 0.0863 µM)	2 µg/mL (≈ 1.38 µM)	0%	1 µg/mL (≈ 0.69 µM)	0.125 µg/mL (≈ 0.0863 µM)	2 µg/mL (≈ 1.38 µM)	0%	2 µg/mL (≈ 1.38 µM)	MIC [6]: 0.125 µg/mL (≈ 0.0863 µM); MIC [9]: 0.125 µg/mL (≈ 0.0863 µM); MBC90 (Staphylococcus aureus [11]): 2 µg/mL (≈ 1.38 µM); MBC (Staphylococcus aureus [11]; Staphylococcus aureus, 24 h): 0.25 µg/mL (≈ 0.173 µM); MIC (Mammaliicoccus sciuri [12]): 0.125 µg/mL (≈ 0.0863 µM); MBC90 (Staphylococcus simulans [14]): 4 µg/mL (≈ 2.76 µM); MBC (Staphylococcus simulans [14]; Staphylococcus simulans, 24 h): 0.5 µg/mL (≈ 0.345 µM); MIC50 (Staphylococcus aureus [15]): 0.5 µg/mL (≈ 0.345 µM); MIC90 (Staphylococcus aureus [15]): 0.5 µg/mL (≈ 0.345 µM); Activity (Mammaliicoccus sciuri [16]): 0%; MBC50 [17]: 2 µg/mL (≈ 1.38 µM); MBC90 [17]: 4 µg/mL (≈ 2.76 µM); MBC [17, 19]: 0.5 µg/mL (≈ 0.345 µM); MIC50 [18]: 0.25 µg/mL (≈ 0.173 µM); MIC90 [18]: 1 µg/mL (≈ 0.69 µM)
GENTAMICIN	0%	15%	7%	7%	45%	0.125 µg/mL	32 µg/mL	8 µg/mL	64 µg/mL	4 µg/mL	64 µg/mL	0%	8 µg/mL	64 µg/mL	7%	8 µg/mL	8 µg/mL	64 µg/mL	27%	8 µg/mL	MBC (Staphylococcus aureus [11]): 0.5 µg/mL; MBC90 (Staphylococcus aureus [11]): 128 µg/mL; MBC (Staphylococcus simulans [14]): 0.25 µg/mL; MBC90 (Staphylococcus simulans [14]): 128 µg/mL; MIC50 (Staphylococcus aureus [15]): 32 µg/mL; MIC90 (Staphylococcus aureus [15]): 64 µg/mL; Activity (Mammaliicoccus sciuri [16]): 7%; MBC [17]: 0.25 µg/mL; MBC50 [17]: 8 µg/mL; MBC90 [17]: 128 µg/mL; MIC50 [18]: 0.125 µg/mL; MIC90 [18]: 32 µg/mL
